Measurements published in ChEMBL document CHEMBL1145927 (J Med Chem, 2003).

Columns and labels:
[1] = molecular target: T1, Prostaglandin G/H synthase 2 (Homo sapiens) (UniProt P35354); conditions: at 1 µM
T1 sequence (whole entry): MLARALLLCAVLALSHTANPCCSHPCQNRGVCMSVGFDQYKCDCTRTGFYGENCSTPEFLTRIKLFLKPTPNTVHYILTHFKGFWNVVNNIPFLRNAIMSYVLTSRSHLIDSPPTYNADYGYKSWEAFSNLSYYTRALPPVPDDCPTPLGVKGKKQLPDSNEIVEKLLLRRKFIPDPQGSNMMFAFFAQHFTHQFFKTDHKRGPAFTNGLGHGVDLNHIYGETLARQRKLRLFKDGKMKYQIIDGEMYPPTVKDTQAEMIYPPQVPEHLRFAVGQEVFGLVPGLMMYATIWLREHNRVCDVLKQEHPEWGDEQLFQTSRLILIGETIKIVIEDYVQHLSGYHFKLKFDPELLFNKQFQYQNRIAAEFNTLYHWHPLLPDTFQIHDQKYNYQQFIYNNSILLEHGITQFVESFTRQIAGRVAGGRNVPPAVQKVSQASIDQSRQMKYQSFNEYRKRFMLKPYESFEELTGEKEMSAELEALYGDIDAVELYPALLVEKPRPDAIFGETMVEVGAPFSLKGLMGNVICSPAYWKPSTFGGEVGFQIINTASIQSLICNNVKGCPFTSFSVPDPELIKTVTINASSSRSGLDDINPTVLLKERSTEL

[2] = molecular target: T2, Prostaglandin G/H synthase 1 (Homo sapiens, UniProt P23219); conditions: at 100 µM
[3] = molecular target: T1, Prostaglandin G/H synthase 2 (Homo sapiens); conditions: at 10 µM
[4] = molecular target: T2, Prostaglandin G/H synthase 1; assay: In vitro average percent inhibition of human prostaglandin G/H synthase 1 (COX-1) at a concentration of 100 uM
How it was run: (§1)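 Supplied recombinant human COX-1 (5 units) preincubated 2 min at 25 °C in 0.1 M Tris-HCl pH 8.0 with 5 mM EDTA, 2 mM phenol and heme; compound or DMSO added, 20 min at 25 °C; started with 10 mM arachidonic acid stock, 2 min at 37 °C; stopped with HCl, SnCl2 reduction; prostaglandins by EIA; percent inhibition versus solvent control.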

[5] = molecular target: T3, Prostaglandin G/H synthase 1 (Ovis aries) (UniProt P05979); assay: Compound was tested for in vitro inhibition of recombinant ovine Prostaglandin G/H synthase 1 (COX-1) at a concentration of 100 uM
T3 sequence (whole entry): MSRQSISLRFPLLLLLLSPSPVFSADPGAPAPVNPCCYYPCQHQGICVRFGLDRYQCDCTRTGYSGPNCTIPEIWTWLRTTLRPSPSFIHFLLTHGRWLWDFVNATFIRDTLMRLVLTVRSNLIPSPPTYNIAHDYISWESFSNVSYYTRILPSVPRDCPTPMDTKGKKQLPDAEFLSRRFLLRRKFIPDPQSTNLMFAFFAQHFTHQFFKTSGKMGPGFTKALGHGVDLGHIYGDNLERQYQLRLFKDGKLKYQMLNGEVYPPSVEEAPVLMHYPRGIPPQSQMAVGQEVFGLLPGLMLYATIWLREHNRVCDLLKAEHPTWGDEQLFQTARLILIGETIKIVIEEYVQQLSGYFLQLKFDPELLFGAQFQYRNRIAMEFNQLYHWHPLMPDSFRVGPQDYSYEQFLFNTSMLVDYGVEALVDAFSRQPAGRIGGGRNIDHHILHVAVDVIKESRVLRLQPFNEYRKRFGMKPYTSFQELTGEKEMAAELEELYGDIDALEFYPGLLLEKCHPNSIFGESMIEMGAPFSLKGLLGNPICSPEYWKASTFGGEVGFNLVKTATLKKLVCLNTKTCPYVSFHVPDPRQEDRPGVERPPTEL
How it was run: as §1, with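 “ovine” for “human”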

[6] = molecular target: T2, Prostaglandin G/H synthase 1; assay: In vitro average percent Inhibition of Prostaglandin G/H synthase 1 (COX-1) at a concentration of 100 uM in human whole blood by human whole blood assay; type: tissue-based
[7] = molecular target: T1, Prostaglandin G/H synthase 2 (Homo sapiens); conditions: Blood; at 1 µM
[8] = molecular target: T1, Prostaglandin G/H synthase 2 (Homo sapiens); conditions: Blood; at 10 µM
[9] = molecular target: T2, Prostaglandin G/H synthase 1; assay: In vitro average percent Inhibition of Prostaglandin G/H synthase 1 (COX-1) at a concentration of 100 uM determined in human whole blood by human whole blood (HWB) assay; type: tissue-based
[10] = molecular target: T1, Prostaglandin G/H synthase 2 (Homo sapiens); assay: In vitro average percent Inhibition of Prostaglandin G/H synthase 2 (COX-2) at a concentration of 10 uM determined by human whole blood (HWB) assay
How it was run: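 Heparinized whole blood from male or female donors free of aspirin/NSAIDs for 14 days, 1 mL aliquots pre-warmed 15 min at 37 °C, 5% CO2; compound in DMSO, duplicate wells; COX-2 induced by E. coli LPS added 4.5 h later, incubated 5 h; stopped on ice with 2 mM EGTA; plasma methanol-extracted, TXB2 by EIA; average of two donors.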

[11] = molecular target: T4, Prostaglandin G/H synthase 2 (Homo sapiens, UniProt P35354); assay: Compound was tested for the inhibition of human Prostaglandin G/H synthase 2 (COX-2) in human whole blood; type: tissue-based
T4 sequence (P35354 whole entry): T1 sequence (whole entry)

[12] = molecular target: T2, Prostaglandin G/H synthase 1; assay: Compound was tested for the inhibition of human Prostaglandin G/H synthase 1 (COX-1) in human whole blood; type: tissue-based

T2 sequence (P23219 whole entry): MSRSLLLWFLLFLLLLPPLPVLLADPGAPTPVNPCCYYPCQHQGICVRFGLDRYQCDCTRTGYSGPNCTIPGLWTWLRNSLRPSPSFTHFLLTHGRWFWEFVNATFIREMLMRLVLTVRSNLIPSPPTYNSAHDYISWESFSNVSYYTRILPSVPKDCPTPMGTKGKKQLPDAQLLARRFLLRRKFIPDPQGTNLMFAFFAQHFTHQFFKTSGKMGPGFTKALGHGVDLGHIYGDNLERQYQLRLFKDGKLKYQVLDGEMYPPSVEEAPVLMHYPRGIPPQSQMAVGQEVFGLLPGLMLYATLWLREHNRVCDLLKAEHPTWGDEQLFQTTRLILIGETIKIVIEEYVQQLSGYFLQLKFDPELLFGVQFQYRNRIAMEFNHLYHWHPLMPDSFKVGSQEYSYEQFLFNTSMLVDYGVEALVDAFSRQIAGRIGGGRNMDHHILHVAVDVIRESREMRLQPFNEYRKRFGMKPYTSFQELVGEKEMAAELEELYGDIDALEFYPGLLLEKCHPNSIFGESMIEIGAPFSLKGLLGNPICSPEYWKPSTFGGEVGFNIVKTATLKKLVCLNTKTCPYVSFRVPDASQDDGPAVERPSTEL

| SMILES | inhibition [1] [%] | inhibition [2] [%] | inhibition [3] [%] | inhibition [4] [%] | further results |
| --- | --- | --- | --- | --- | --- |
| CS(=O)(=O)c1ccc(-c2cc3c(cc2C(=O)N2CCOCC2)OCO3)cc1 | 35 | 10 | 10 |  |  |
| CS(=O)(=O)c1ccc(-c2cc3c(cc2CC2CCCCCC2)OCO3)cc1 | 90 |  | 100 | 40 | inhibition [5]: 10% |
| CS(=O)(=O)c1ccc(-c2cc3c(cc2C(=O)c2cc(F)cc(F)c2)OCO3)cc1 |  |  |  | 50 |  |
| CS(=O)(=O)c1ccc(-c2cc3c(cc2Cc2cccnc2)OCO3)cc1 | 0 | 30 | 65 |  | inhibition [6]: 35%; inhibition [7]: 15%; inhibition [8]: 15% |
| COc1cc(Cc2cc(F)cc(F)c2)c(-c2ccc(S(C)(=O)=O)cc2)cc1OC |  |  |  |  | inhibition [9]: 0%; inhibition [10]: 15% |
| CS(=O)(=O)c1ccc(-c2cc3c(cc2Cc2cccc(F)c2)OCO3)cc1 |  |  |  | 25 |  |
| CS(=O)(=O)c1ccc(C2=C(c3ccccc3)C(=O)OC2)cc1 | 40 | 0 |  |  | inhibition [6]: 75%; inhibition [7]: 75% |
| CS(=O)(=O)c1ccc(-c2cc3c(cc2Cc2cccc(Cl)c2)OCO3)cc1 |  |  |  | 65 |  |
| CS(=O)(=O)c1ccc(-c2cc3c(cc2C(=O)C2CCCCC2)OCO3)cc1 |  |  |  | 55 |  |
| CS(=O)(=O)c1ccc(-c2cc3c(cc2C=C2CCCC2)OCO3)cc1 | 65 |  | 90 | 70 | inhibition [5]: 80% |
| CS(=O)(=O)c1ccc(-c2cc3c(cc2CN2CCC(O)CC2)OCO3)cc1 | 10 | 0 | 25 |  |  |
| Cc1cccnc1C(=O)c1cc2c(cc1-c1ccc(S(C)(=O)=O)cc1)OCO2 | 0 | 0 | 10 |  |  |
| CS(=O)(=O)c1ccc(-c2cc3c(cc2C(=O)c2cccc(F)c2)OCO3)cc1 |  |  |  | 50 | IC50 [11]: 1 µM; IC50 [12]: 20 µM |
| CS(=O)(=O)c1ccc(-c2cc3c(cc2Cc2ccccc2F)OCO3)cc1 |  |  |  | 75 |  |
| CS(=O)(=O)c1ccc(-c2cc3c(cc2C(=O)c2ccc(F)cc2)OCO3)cc1 |  |  |  | 95 |  |
| Cc1ccc(Cc2cc3c(cc2-c2ccc(S(C)(=O)=O)cc2)OCO3)cc1 | 50 |  | 80 |  | inhibition [6]: 45%; inhibition [5]: 25%; inhibition [7]: 0%; inhibition [8]: 10% |
| CS(=O)(=O)c1ccc(-c2cc3c(cc2CN2CCCCC2CO)OCO3)cc1 (stereo not drawn) | 25 | 0 | 30 |  |  |
| COc1cccc(C(=O)c2cc3c(cc2-c2ccc(S(C)(=O)=O)cc2)OCO3)c1 |  |  |  | 95 |  |
| CS(=O)(=O)c1ccc(-c2cc3c(cc2C(=O)N2CCCC2)OCO3)cc1 | 0 | 0 | 20 |  |  |
| Cc1ccc(C(=O)c2cc3c(cc2-c2ccc(S(C)(=O)=O)cc2)OCO3)cc1 |  |  |  | 60 |  |
| CN1CCN(C(=O)c2cc3c(cc2-c2ccc(S(C)(=O)=O)cc2)OCO3)CC1 | 20 | 15 | 15 |  |  |
| CS(=O)(=O)c1ccc(-c2cc3c(cc2C(=O)c2cnccc2Br)OCO3)cc1 | 10 |  | 0 |  | inhibition [5]: 40% |
